Results taken from PubChem BioAssay AID493227 (Broad Institute, 2011).
“And” between values parts separate entries of the source, which are not always exact repeats. Equal values may be shown once. The source made the active and inactive calls.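 Rule for the calls: active = fitted curve reaches 40% activation at a dose no higher than the top dose validly tested; inconclusive = flat curve between 30 and 70% activation, or poor fit; inactive = the rest, including signal moving against the expected rise.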

Test system: not listed separately
Experiment: HIF pathway reporter activators – cell-based, luminescence, U2OS HRE-luc, dry powder, set 8, dose response (AID 493227)
Details: U2OS HRE-luciferase reporter, luminescence, HIF activation; at 38 µM (top of the series)
How it was run: (§1)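 Material: human U2OS osteosarcoma cells stably carrying 3×HRE-luciferase reporter. Input: 6,000 cells per well. Technique: Steady-Glo luminescence. Medium: phenol red-free DMEM with 10% FBS, no hygromycin. Times: 24 h plating, 24 h compound treatment.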

Structure (SMILES)	activation
O=C(Nc1ncc(-c2ccccc2)o1)c1cc(-c2ccccc2)on1	-20.6% (inactive)
Cn1c(-c2ccccc2)cnc1NC(=O)c1cc(-c2ccccc2)on1	8.45% (inactive)
O=C(c1cc(-c2ccccc2)on1)N1CCC(CO)CC1	-18% (inactive)
Oc1ccc(CN2CCc3ccccc3C2)c2cccnc12	99.2% (inactive)
O=C(c1cc(-c2ccccc2)on1)N1CCc2cccnc21	-1.93% (inactive)
O=C(NCC1CCCCC1)c1cc(-c2ccccc2)on1	15.7% (inactive)
Cc1ccc(NC(=O)c2cc(-c3ccccc3)on2)cn1	-3.16% (inactive)
O=C(c1cc(-c2ccccc2)on1)N1CCC(N2CCOCC2)CC1	-9.31% (inactive)
O=C(c1cc(-c2ccccc2)on1)N1CCC(N2CCCC2)CC1	-2.94% (inactive)
O=C(Nc1cnc2ccccc2c1)c1cc(-c2ccccc2)on1	22.1% (inactive)
O=C(c1cc(-c2ccccc2)on1)N1CCN(c2ccncc2)CC1	-11.8% (inactive)
CN1CCN(C(=O)c2cc(-c3ccccc3)on2)CC1	-33.9% (inactive)
O=C(Nc1cn2ccccc2n1)c1cc(-c2ccccc2)on1	-5.39% (inactive)
Cn1c(NC(=O)c2cc(-c3ccccc3)on2)nc2ccccc21	5.66% (inactive)
O=C(Nc1nc2ccccc2s1)c1cc(-c2ccccc2)on1	9.05% (inactive)
O=C(NC1CCc2ccccc2C1)c1cc(-c2ccccc2)on1 (stereo not drawn)	-11.6% (inactive)
O=C(Nc1ccc2ccccc2n1)c1cc(-c2ccccc2)on1	-20.3% (inactive)
c1ccc(-c2nnc(-c3ccccn3)nc2N2CCC(C3CCCCC3)C2)cc1 (stereo not drawn)	2190% (inactive)
O=C(Nc1nnc(-c2ccccc2)s1)c1cc(-c2ccccc2)on1	6.25% (inactive)
O=C(Nc1nc(-c2ccccc2)cs1)c1cc(-c2ccccc2)on1	-11.1% (inactive)
Cc1ccccc1CNC(=O)c1cc(-c2ccccc2)on1	17.1% (inactive)
Cc1ccc(CNC(=O)c2cc(-c3ccccc3)on2)cc1	-27% (inactive)
O=C(Nc1ncc2ccccc2n1)c1cc(-c2ccccc2)on1	8.54% (inactive)

Test system: U2OS HRE-luciferase reporter, luminescence, HIF activation
Experiment: as above
Details: not given
How it was run: as §1

Structure (SMILES)	AC40
CC(C)(C)CCNc1nc(-c2ccccn2)nnc1-c1ccccc1	1.41 µM and 0.785 µM
Cc1ccc(CNc2nc(-c3ccccn3)nnc2-c2ccccc2)cc1	1.28 µM
Cc1ccc(Nc2nc(-c3ccccn3)nnc2-c2ccccc2)cn1	3.28 µM
Cc1cccc(NC(=O)c2cc(-c3ccccc3)on2)n1	> 38 µM (inactive)
Cn1c(-c2ccccc2)cnc1Nc1nc(-c2ccccn2)nnc1-c1ccccc1	4.17 µM
c1ccc(-c2nnc(-c3ccccn3)nc2N2CCC(N3CCOCC3)CC2)cc1	2.18 µM
Oc1ccc(CN2CCc3ccccc3C2)c2cccnc12	2.32 µM
CN(C)c1nc(-c2ccccn2)nnc1-c1ccccc1	6.62 µM
c1ccc(-c2nnc(-c3ccccn3)nc2NCc2ccccn2)cc1	8.01 µM
O=C(NC1Cc2ccccc2C1)c1cc(-c2ccccc2)on1	> 38 µM (inactive)
Oc1ccc(CN2CCC3CCCCC3C2)c2cccnc12 (stereo not drawn)	4.8 µM
c1ccc(-c2nnc(-c3ccccn3)nc2NCC2CCOCC2)cc1	5.01 µM
O=C(NCCN1CCCCC1)c1cc(-c2ccccc2)on1	> 38 µM (inactive)
O=C(NCCCO)c1cc(-c2ccccc2)on1	5.37 µM
CCCCNC(=O)c1cc(-c2ccccc2)on1	3.17 µM
CN(C)CCNC(=O)c1cc(-c2ccccc2)on1	> 38 µM (inactive)
Cc1ccc(CNc2nc(-c3ccccn3)nnc2-c2ccccc2)cc1C	0.364 µM
Cc1cccc(CNC(=O)c2cc(-c3ccccc3)on2)c1	> 38 µM (inactive)
O=C(NCCCn1ccnc1)c1cc(-c2ccccc2)on1	4.16 µM
c1ccc(-c2ccc(CNc3nc(-c4ccccn4)nnc3-c3ccccc3)cc2)cc1	0.379 µM
Oc1ccc(CN2CCC(Cc3ccccc3)CC2)c2cccnc12	11.1 µM
c1ccc(-c2nnc(-c3ccccn3)nc2Nc2cnc3ccccc3n2)cc1	3.83 µM

Structure (SMILES)	AC40
O=C(NCc1ccccc1)c1cc(-c2ccccc2)on1	> 38 µM (inactive)
O=C(NCCN1CCOCC1)c1cc(-c2ccccc2)on1	8.1 µM
CC(C)(C)CCNC(=O)c1cc(-c2ccccc2)on1	5.03 µM
C=CCNc1nc(-c2ccccn2)nnc1-c1ccccc1	1.3 µM
C[C@@H](Nc1nc(-c2ccccn2)nnc1-c1ccccc1)C1CCCCC1	1.88 µM
OCCCNc1nc(-c2ccccn2)nnc1-c1ccccc1	7.76 µM
O=C(NCC1CC1)c1cc(-c2ccccc2)on1	1.5 µM
COc1cccc(CNc2nc(-c3ccccn3)nnc2-c2ccccc2)c1	1.31 µM
C[C@H](Nc1nc(-c2ccccn2)nnc1-c1ccccc1)C1CCCCC1	1.16 µM
Cc1cccc(CNc2nc(-c3ccccn3)nnc2-c2ccccc2)c1	2.09 µM
O=C(NCCCN1CCOCC1)c1cc(-c2ccccc2)on1	7.62 µM
CC1CN(Cc2ccc(O)c3ncccc23)CC(C)O1 (stereo not drawn)	36.6 µM
c1ccc(-c2cccc(CNc3nc(-c4ccccn4)nnc3-c3ccccc3)c2)cc1	0.06 µM
OCC1CCN(c2nc(-c3ccccn3)nnc2-c2ccccc2)CC1	12.1 µM
c1ccc(-c2nnc(-c3ccccn3)nc2NCC2CCCCC2)cc1	1.28 µM
COc1ccccc1N1CCN(Cc2ccc(O)c3ncccc23)CC1	11.8 µM
N#CC1(c2ccccc2)CCN(Cc2ccc(O)c3ncccc23)CC1	14.5 µM
c1ccc(-c2nnc(-c3ccccn3)nc2NCCN2CCOCC2)cc1	1.96 µM
c1ccc(CNc2nc(-c3ccccn3)nnc2-c2ccccc2)cc1	3.22 µM
CC(C)(C)OC(=O)N1CCN(Cc2ccc(O)c3ncccc23)CC1	> 38 µM (inactive)
c1ccc(-c2nnc(-c3ccccn3)nc2Nc2nc3ccccc3s2)cc1	2.87 µM
C[C@@H](Nc1nc(-c2ccccn2)nnc1-c1ccccc1)c1ccccc1	1.61 µM

Structure (SMILES)	AC40
c1ccc(-c2nnc(-c3ccccn3)nc2NCc2cccnc2)cc1	3.73 µM
c1ccc(-c2csc(Nc3nc(-c4ccccn4)nnc3-c3ccccc3)n2)cc1	13.9 µM
Oc1ccc(CNC2Cc3ccccc3C2)c2cccnc12	8.12 µM
CC(C)(C)c1ccc(CNc2nc(-c3ccccn3)nnc2-c2ccccc2)cc1	0.393 µM
c1ccc(-c2nnc(-c3ccccn3)nc2NCCCN2CCOCC2)cc1	3.61 µM
Cc1cccc(Nc2nc(-c3ccccn3)nnc2-c2ccccc2)n1	1.89 µM
Oc1ccc(CNC2CCc3ccccc32)c2cccnc12 (stereo not drawn)	13.9 µM
CN1CCN(c2nc(-c3ccccn3)nnc2-c2ccccc2)CC1	3.01 µM
c1ccc(CCNc2nc(-c3ccccn3)nnc2-c2ccccc2)cc1	1.35 µM
c1ccc(-c2nnc(Nc3nc(-c4ccccn4)nnc3-c3ccccc3)s2)cc1	0.582 µM
O=C(NCCCCO)c1cc(-c2ccccc2)on1	1.65 µM
Cc1ccccc1CNc1nc(-c2ccccn2)nnc1-c1ccccc1	2.08 µM
c1ccc(-c2nnc(-c3ccccn3)nc2NCCc2ccccn2)cc1	3.14 µM
COc1ccc(CNc2nc(-c3ccccn3)nnc2-c2ccccc2)cc1	0.782 µM
Clc1cccc(CNc2nc(-c3ccccn3)nnc2-c2ccccc2)c1	0.826 µM
c1ccc(-c2nnc(-c3ccccn3)nc2NCC2CC2)cc1	2.77 µM
OCC1CCN(Cc2ccc(O)c3ncccc23)CC1	15.9 µM
c1ccc(-c2cnc(Nc3nc(-c4ccccn4)nnc3-c3ccccc3)s2)cc1	10.7 µM
CC(Nc1nc(-c2ccccn2)nnc1-c1ccccc1)c1ccccc1 (stereo not drawn)	0.875 µM
c1ccc(-c2nnc(-c3ccccn3)nc2N2CCC(c3ccccc3)C2)cc1 (stereo not drawn)	0.509 µM
c1ccc(-c2nnc(-c3ccccn3)nc2N2CCN(c3ccncc3)CC2)cc1	2.35 µM
